The record followed here is ChEMBL document CHEMBL1154802, “Antiestrogenic constituents of the Thai medicinal plants Capparis flavicans and Vitex glabrata” (2009).

The source made the active and inactive calls. The rule behind the calls is not given here.

For assay [1], the system named is T47D. As to the kind of experiment: Antiestrogenic activity in human T47D cells assessed as drug level causing inhibition of 100 pM E2-enhanced cell proliferation to level equivalent to 1 pM E2 after 96 hrs by alamar blue assay. It counts as functional. The method, boiled down: (§1)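 Cells seeded at 1 × 10^4 per well in phenol red-free RPMI with 5% DCC-treated FBS. E2 was added from a 20 nM solution to give 100 pM and preincubated 1 h at 37 °C, 5% CO2. Compounds were then added at 0.1, 1, 10 and 100 µM for 96 h, with serially diluted tamoxifen as positive control. Antagonism was judged from cell populations. iEqE values were obtained by linear regression over four concentrations.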
In general terms: Alamar Blue is a resazurin reagent that responds to reducing activity.

Assay [2] deals with MCF7. As to the kind of experiment: Stimulation of human MCF7 cell proliferation up to 100 uM after 96 hrs by alamar blue assay relative to estradiol. It is filed as functional, cell-based. The method, boiled down: (§2)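 Compounds were given alone at 0.1, 1, 10 and 100 µM, and stimulation of proliferation was compared with estradiol at 1–100 pM. Cell proliferation assay as in an earlier report.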

The subject of assay [3] is MCF7. As to the kind of experiment: Antiestrogenic activity in human MCF7 cells assessed as drug level causing inhibition of 100 pM E2-enhanced cell proliferation to level equivalent to 10 pM E2 after 96 hrs by alamar blue assay. It is filed as functional. In outline: as §1
In assay [4] the test system is T47D. As to the kind of experiment: Antiestrogenic activity in human T47D cells assessed as drug level causing inhibition of 100 pM E2-enhanced cell proliferation to level equivalent to 10 pM E2 after 96 hrs by alamar blue assay. It counts as functional. In outline: as §1
Assay [5] has as its system MCF7. As to the kind of experiment: Antiestrogenic activity in human MCF7 cells assessed as drug level causing inhibition of 100 pM E2-enhanced cell proliferation to level equivalent to 50 pM E2 after 96 hrs by alamar blue assay. It is filed as functional. The method, boiled down: as §1
The test system of assay [6] is T47D. As to the kind of experiment: Stimulation of human T47D cell proliferation up to 100 uM after 96 hrs by alamar blue assay relative to estradiol. It counts as functional, cell-based. The method, boiled down:
as §2

Assay [7] relates to T47D. As to the kind of experiment: Antiestrogenic activity in human T47D cells assessed as drug level causing inhibition of 100 pM E2-enhanced cell proliferation to level equivalent to 50 pM E2 after 96 hrs by alamar blue assay. It is filed as functional. In outline: as §1
Assay [8] deals with MCF7. As to the kind of experiment: Antiestrogenic activity in human MCF7 cells assessed as drug level causing inhibition of 100 pM E2-enhanced cell proliferation to level equivalent to 1 pM E2 after 96 hrs by alamar blue assay. It is filed as functional. In outline:
as §1

Assay [9] deals with T47D. As to the kind of experiment: Antiestrogenic activity in human T47D cells assessed as inhibition of E2-enhanced cell proliferation at 0.1 to 100 uM after 96 hrs by alamar blue assay. It is filed as functional. In outline: as §1

As to `COc1cc([C@H]2OC[C@H]3[C@@H]2CO[C@@H]3c2cc(OC)c(O[C@@H]3O[C@H](CO)[C@@H](O)[C@H](O)[C@H]3O)c(OC)c2)cc(OC)c1O`, the Activity with T47D [1] is above 100 µM; in the assay with MCF7 [3] it was below 0.1 µM; in the assay on T47D [4], 19 µM; in the assay on MCF7 [5] it was below 0.1 µM; in the assay with T47D [7], below 0.1 µM; in the assay with MCF7 [8], below 0.1 µM. The result in the assay with MCF7 [2] and with T47D [6] was inactive.

As to `Oc1ccc([C@H]2OC[C@H]3[C@@H]2CO[C@@H]3c2ccc(O)c(O)c2)cc1O`, the Activity with T47D [1] stood at 73 µM; in the assay with MCF7 [3], 31 µM; in the assay with T47D [4] it was 26 µM; in the assay on MCF7 [5] it was 0.2 µM; in the assay on T47D [7], 0.2 µM; with MCF7 [8], 94 µM. In addition, the result in the assay on MCF7 [2] and in the assay with T47D [6] was inactive.

Turning to `COc1cc([C@H]2OC[C@H]3[C@@H]2CO[C@@H]3c2ccc(O[C@@H]3O[C@H](CO)[C@@H](O)[C@H](O)[C@H]3O)c(OC)c2)ccc1O`, the Activity was above 100 µM with T47D [1]; below 0.1 µM with MCF7 [3]; below 0.1 µM in the assay with T47D [4]; below 0.1 µM with MCF7 [5]; below 0.1 µM in the assay on T47D [7]; below 0.1 µM with MCF7 [8]. Moreover, the outcome with MCF7 [2] and with T47D [6] was inactive. Further, the “inhibition (INH)” value with T47D [9] is recorded as above 90%.

As for `COc1cc([C@H]2Oc3c(OC)cc(/C=C/CO)cc3[C@@H]2CO)ccc1O[C@@H]1O[C@H](CO)[C@@H](O)[C@H](O)[C@H]1O`, the Activity is above 100 µM in the assay on T47D [1]; above 100 µM with MCF7 [3]; 63 µM in the assay on T47D [4]; 0.3 µM in the assay with MCF7 [5]; below 0.1 µM with T47D [7]; above 100 µM in the assay with MCF7 [8]. The result in the assay with MCF7 [2] and in the assay on T47D [6] was inactive.

Regarding `COc1cc(C[C@H](CO)[C@@H](CO[C@@H]2O[C@H](CO)[C@@H](O)[C@H](O)[C@H]2O)Cc2cc(OC)c(O)c(OC)c2)cc(OC)c1O`, the Activity in the assay on T47D [1] is above 100 µM; in the assay with MCF7 [3] it was 0.8 µM; in the assay on T47D [4], above 100 µM; in the assay with MCF7 [5], below 0.1 µM; in the assay on T47D [7] it was 0.6 µM; with MCF7 [8], 93 µM. Further, the result in the assay on MCF7 [2] and with T47D [6] was inactive.

On to `COc1cc([C@H](O[C@@H]2O[C@H](CO)[C@@H](O)[C@H](O)[C@H]2O)[C@@H](CO)Oc2c(OC)cc(/C=C/CO)cc2OC)ccc1O`, for which the Activity in the assay with T47D [1] was above 100 µM; with MCF7 [3] it was 6 µM; in the assay on T47D [4], above 100 µM; in the assay with MCF7 [5], below 0.1 µM; in the assay on T47D [7], below 0.1 µM; in the assay with MCF7 [8], above 100 µM. Moreover, the result with MCF7 [2] and in the assay with T47D [6] was inactive. Further, the “inhibition (INH)” value in the assay with T47D [9] was above 50%.

In the case of `CCCc1ccc(O[C@@H]2O[C@H](CO)[C@@H](O)[C@H](O)[C@H]2O)c(OC)c1`, the Activity with T47D [1] was above 100 µM; in the assay with MCF7 [3], below 0.1 µM; with T47D [4], above 100 µM; in the assay on MCF7 [5], below 0.1 µM; in the assay on T47D [7], below 0.1 µM; in the assay on MCF7 [8], 0.4 µM. Also, the result in the assay with MCF7 [2] and in the assay with T47D [6] was inactive. For the same compound, the “inhibition (INH)” value in the assay with T47D [9] is on record as above 50%.

Consider `COc1cc(O)ccc1O[C@@H]1O[C@H](CO[C@@H]2OC[C@@H](O)[C@H](O)[C@H]2O)[C@@H](O)[C@H](O)[C@H]1O` [CAPPAROSIDE A], for which the Activity in the assay on T47D [1] was above 100 µM; in the assay on MCF7 [3], 0.3 µM; with T47D [4], above 100 µM; with MCF7 [5] it was below 0.1 µM; in the assay on T47D [7], below 0.1 µM; with MCF7 [8] it was above 100 µM. Besides, the result in the assay with MCF7 [2] and with T47D [6] was inactive. Besides, the “inhibition (INH)” value in the assay on T47D [9] is above 50%.

As for `OC/C=C/c1ccc2c(c1)O[C@H](c1ccc(O)c(O)c1)[C@@H](CO)O2` [ISOAMERICANOL A], the Activity in the assay on T47D [1] was above 100 µM; in the assay on MCF7 [3], 6 µM; with T47D [4], 9 µM; with MCF7 [5], below 0.1 µM; with T47D [7] it was below 0.1 µM; with MCF7 [8], above 100 µM. For the same compound, the result in the assay on MCF7 [2] and with T47D [6] was inactive.

`COc1cc([C@H]2OC[C@H]3[C@@H]2CO[C@@H]3c2cc(OC)c(O)c(OC)c2)ccc1O[C@@H]1O[C@H](CO)[C@@H](O)[C@H](O)[C@H]1O` [ISOEUCOMMIN A]: the Activity in the assay on T47D [1] was above 100 µM; with MCF7 [3], below 0.1 µM; in the assay on T47D [4], below 0.1 µM; in the assay with MCF7 [5], below 0.1 µM; with T47D [7] it was below 0.1 µM; in the assay with MCF7 [8], below 0.1 µM. Moreover, the outcome with MCF7 [2] and with T47D [6] was inactive. For the same compound, the “inhibition (INH)” value in the assay with T47D [9] was above 90%.

As for `OC[C@H]1O[C@@H](Oc2cc([C@H]3OC[C@]4(O)[C@@H](c5ccc6c(c5)OCO6)OC[C@]34O)ccc2O)[C@H](O)[C@@H](O)[C@@H]1O` [KHAINAOSIDE A], the Activity in the assay with T47D [1] was 3 µM; in the assay on MCF7 [3], below 0.1 µM; with T47D [4] it was below 0.1 µM; with MCF7 [5], below 0.1 µM; in the assay with T47D [7], below 0.1 µM; in the assay on MCF7 [8], below 0.1 µM. Also, the result in the assay on MCF7 [2] and in the assay on T47D [6] was inactive.

`COc1cc(O)cc(OC)c1O[C@@H]1O[C@H](CO)[C@@H](O)[C@H](O)[C@H]1O` [LEONURISIDE]: the Activity in the assay with T47D [1] is above 100 µM; in the assay on MCF7 [3], below 0.1 µM; in the assay with T47D [4], 39 µM; with MCF7 [5], below 0.1 µM; in the assay on T47D [7] it was 0.4 µM; with MCF7 [8], above 100 µM. In addition, the outcome in the assay on MCF7 [2] and with T47D [6] was inactive.

In the case of `OC[C@@H]1Oc2ccc([C@H]3OC[C@H]4[C@@H]3CO[C@@H]4c3ccc(O)c(O)c3)cc2O[C@H]1c1ccc(O)c(O)c1` [PRINCEPIN], the Activity in the assay on T47D [1] stood at 6 µM; with MCF7 [3], 4 µM; in the assay on T47D [4], 1 µM; with MCF7 [5] it was 0.3 µM; in the assay with T47D [7] it was 0.4 µM; in the assay on MCF7 [8] it was 7 µM. Further, the outcome in the assay on MCF7 [2] and in the assay with T47D [6] was inactive.

Regarding `C[C@@H](/C=C/[C@]1(O)[C@]2(C)CO[C@@]1(C)CC(=O)C2)O[C@@H]1O[C@H](CO)[C@@H](O)[C@H](O)[C@H]1O` [SPIONOSIDE B], the Activity with T47D [1] is above 100 µM; in the assay on MCF7 [3], below 0.1 µM; in the assay on T47D [4], 61 µM; in the assay with MCF7 [5], below 0.1 µM; with T47D [7] it was 0.2 µM; in the assay with MCF7 [8], 15 µM. In addition, the result with MCF7 [2] and in the assay on T47D [6] was inactive.

Consider `COc1cc([C@H]2OC[C@H]3[C@@H]2CO[C@@H]3c2cc(OC)c(O)c(OC)c2)cc(OC)c1O` [SYRINGARESINOL], for which the Activity was 7 µM in the assay on T47D [1]; 4 µM with MCF7 [3]; 1 µM in the assay on T47D [4]; 2 µM with MCF7 [5]; below 0.1 µM with T47D [7]; 5 µM in the assay with MCF7 [8]. Moreover, the outcome in the assay with MCF7 [2] and with T47D [6] was inactive.

Consider `COc1cc(O[C@@H]2O[C@H](CO)[C@@H](O)[C@H](O)[C@H]2O)ccc1O` [TACHIOSIDE], for which the Activity was above 100 µM in the assay with T47D [1]; 0.2 µM with MCF7 [3]; 10 µM in the assay on T47D [4]; below 0.1 µM in the assay with MCF7 [5]; below 0.1 µM with T47D [7]; above 100 µM in the assay on MCF7 [8]. Also, the outcome in the assay on MCF7 [2] and in the assay on T47D [6] was inactive.

For `CC/C(=C(\c1ccccc1)c1ccc(OCCN(C)C)cc1)c1ccccc1` [TAMOXIFEN], the Activity with T47D [1] came to 9 µM; in the assay on MCF7 [3] it was 0.2 µM; in the assay with T47D [4], 0.7 µM; in the assay with MCF7 [5] it was 0.1 µM; with T47D [7], 0.1 µM; in the assay with MCF7 [8] it was 0.4 µM.
